CTSL1 counter = cathepsin L1 inhibition, PFM18AAP counter-screen; recombinant F. hepatica cathepsin L1, Z-Leu-Arg-MCA fluorescence; inhibition, % at 5.96 µM; hit rate 0.49% among 300,000; AID 1906;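 active = inhibition above the mean of all tested compounds plus 3 SD, set per screening campaign, cut at about 17% in these data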;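 also: 0% = plate median of test compound wells and 100% = 1 µM Z-Phe-Ala-diazomethylketone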
UCH37 inh = blocks the human deubiquitinase UCH37 | Q9Y5K5 | purified proteasome/UCH37, Ub-AMC cleavage fluorescence | inhibition, % (test concentration not listed) | hit rate 0.33% among 330,000 | AID 588478;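 active = mean inhibition over replicate wells above about 20%, limit read from the data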;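 also: 0% = compound-free wells with enzyme and 100% = wells lacking proteasome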
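Assay system: Proteasome-bound UCH37. Buffer or medium: pH 7.4 Tris-HCl (50 mM) with ovalbumin, ATP-MgCl2, DTT. Incubation: 30 min preincubation with enzyme, 25 min cleavage at room temperature. Measured by: fluorescence, ex 355 nm, em 460 nm. Read-out basis: percent inhibition. Control set: wells without proteasome as full block, compound-free enzyme plus substrate as uninhibited.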
Apaf-1 inh = blocks human Apaf-1 apoptosome activity; reconstituted apoptosome caspase-3 activity, DEVD-Rh110 fluorescence; hit rate 0.71% among 330,000; O14727; AID 489030; inhibition, % at 20 µM; active = inhibition of at least 40% at 20 µM;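 also: plate controls were DMSO wells for no effect and DEVD-CHO caspase inhibitor wells for full effect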
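detection = Rh110 fluorescence intensity | test system = biochemical Apaf-1 apoptosome reconstitution | also added = cytochrome c and DEVD-Rh110 substrate | schedule = 30 min plus 50 min, RT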
GSTO1 inh = blocks human GSTO1 in RBBP9 counter-screen. P78417. recombinant GSTO1, activity-based probe fluorescence polarization. inhibition, % at 5.96 µM. hit rate 1.1% among 300,000;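 active = inhibition above the campaign mean inhibition plus 3 SD, cut at about 35% in these data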;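 also: 0% = GSTO1-1 with DMSO and 100% = wells lacking GSTO1-1 enzyme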
PP5 primary = blocks human protein phosphatase 5 activity. purified PP5c, OMFP substrate fluorescence. P53041. inhibition, % at 6.7 µM. hit rate 0.18% among 320,000;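 active = inhibition above the campaign's mean inhibition across all tested compounds plus 3 SD, cut at about 9.5% in these data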;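 also: 0% = DMSO only and 100% = 100 µM cantharidin control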
PAD4 inh = inhibitors of human PAD4; Q9UM07; recombinant PAD4, RCA probe fluorescence polarization; inhibition, % at 6.36 µM; hit rate 0.41% among 330,000; AID 485272;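 active = percent inhibition above a cutoff equal to the mean of all tested compounds plus 3 SD, cut at about 15% in these data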;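 also: 0% = PAD4 with RCA probe and DMSO and 100% = probe without PAD4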
Target sequence (Q9UM07 whole entry, looked up): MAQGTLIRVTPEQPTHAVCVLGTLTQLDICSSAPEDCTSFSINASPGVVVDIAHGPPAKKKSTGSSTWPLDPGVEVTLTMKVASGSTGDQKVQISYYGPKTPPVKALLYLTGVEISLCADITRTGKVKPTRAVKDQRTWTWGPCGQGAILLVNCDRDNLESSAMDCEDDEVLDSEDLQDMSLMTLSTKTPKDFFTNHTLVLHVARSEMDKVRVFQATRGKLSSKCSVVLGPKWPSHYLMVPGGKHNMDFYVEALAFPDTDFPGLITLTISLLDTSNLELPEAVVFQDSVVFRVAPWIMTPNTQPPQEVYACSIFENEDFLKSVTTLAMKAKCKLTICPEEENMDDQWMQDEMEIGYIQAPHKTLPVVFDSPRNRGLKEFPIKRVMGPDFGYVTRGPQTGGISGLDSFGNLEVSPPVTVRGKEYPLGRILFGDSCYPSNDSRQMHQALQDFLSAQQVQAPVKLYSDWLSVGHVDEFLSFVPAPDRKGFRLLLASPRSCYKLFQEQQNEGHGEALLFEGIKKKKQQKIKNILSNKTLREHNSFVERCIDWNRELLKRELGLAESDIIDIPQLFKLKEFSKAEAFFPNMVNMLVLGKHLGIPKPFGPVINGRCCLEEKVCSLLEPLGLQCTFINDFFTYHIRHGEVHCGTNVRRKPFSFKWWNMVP
PAD4 confirm = PAD4 (human) inhibition, confirmed; AID 488796; shares compounds with PAD4 inh; inhibition, % at 6.36 µM; hit rate 28% among 1,200; recombinant PAD4, RCA probe fluorescence polarization;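 active = mean inhibition across replicates above the hit cutoff set by the earlier primary screen, cut at about 15% in these data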;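 also: inhibitors block active-site labeling by the probe so polarization falls; 0% = PAD4 with probe and DMSO and 100% = probe without PAD4 enzyme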
Apaf-1 inh conf = confirmation of Apaf-1 inhibitors; shares compounds with Apaf-1 inh; hit rate 25% among 1,800; inhibition, % at 20 µM; reconstituted apoptosome, caspase-3 DEVD-Rh110 fluorescence;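 active = mean inhibition of at least 40% at 20 µM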;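 also: plate controls were DMSO wells for no effect and DEVD-CHO caspase inhibitor control wells for full effect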
Rh110 interf inh = counter-screen for Apaf-1 inhibitors: fluorescence interference; shares compounds with Apaf-1 inh; Rh110 fluorescence interference, quenched caspase reaction; 1,800 tested, under 10 active; activation (fluorescence interference), % at 20 µM;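 active = signal rise of 40% or more at 20 µM, treated as a fluorescence artifact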
Fluor interf inh = shows fluorescence interference in the Apaf-1 inhibitor assay format; AID 588538; IC50, µM; fluorescence interference counterscreen, Apaf-1 assay format; shares compounds with Apaf-1 inh; 460 tested, under 10 active; call rule not given here
Numbers without * were called inactive; i = inactive; . = not tested or not shown; + = active, no number. In the library only some 2% were active in any assay of this set; here they are far more common.

SMILES	CTSL1 counter	UCH37 inh	Apaf-1 inh	GSTO1 inh	PP5 primary	PAD4 inh	PAD4 confirm	others
CC(=O)c1c(C(C)=O)c(C)n(-c2cccc([N+](=O)[O-])c2)c1C	-2	1	5	14	3	0	.
O=C(CSc1nc2ccccc2c(=O)[nH]1)Nc1ccc([N+](=O)[O-])cc1	.	3	-5	.	.	2	.
CC(CCc1ccco1)=NNC(=O)CNc1c(Br)cc(Br)cc1Br	.	1	.	.	.	.	.
CC(C)(C)c1ccc(Cn2nnc3c(=O)[nH]c(C4CCCN(C(=O)Cc5cccs5)C4)nc32)cc1 (configuration not stated)	2	6	33	-2	4	1	.
CCOC(=O)C(=NNc1ccccc1)Sc1nnnn1-c1ccc(C)cc1	.	0	.	.	.	.	.
Cc1ccc2cc(CN(Cc3cccs3)C(=O)c3ccco3)c3nnnn3c2c1C	-3	0	13	1	1	-1	.
COc1ccc(C2=NNC(=Nc3cc(S(=O)(=O)N(C)C)ccc3C)SC2)c(OC)c1	3	3	-16	12	0	18*	12
COc1cccc2cc(C(=O)NCCc3ccccc3)oc12	-1	-1	9	-3	4	17*	14
O=c1c2ccccc2sn1-c1ccccc1	-3	5	3	-5	5	36*	41*
CC(Cc1nnn(-c2cc(C)on2)n1)=NO	.	1	.	.	.	.	.
O=C1c2cccc3c(O)ccc(c23)C(=O)N1Cc1ccccc1	2	0	-16	9	-30	40*	50*
COc1cc(C=NNC(=O)c2ccc(C)nc2)ccc1OC(=O)c1ccc2c(c1)OCO2	.	-2	.	.	.	.	.
CC(=O)C1=C(c2cccc([N+](=O)[O-])c2)N(C(C)=O)n2c(C)nnc2S1	-11	18	44*	3	1	19*	23*	Apaf-1 inh conf=40;Rh110 interf inh=9
CCOC(=O)c1c(-c2ccccc2)csc1N=CC1C(=O)CCCC1=O	.	-22	.	.	.	.	.
CC(=NNC(=S)NCCc1ccccc1)c1ccc(C#N)cc1	.	3	.	.	.	.	.
O=C(COC(=O)c1ccncc1)Nc1cccc2ccccc12	.	.	-4	.	.	-3	.
OC(CNCc1ccccc1)Cn1ccc2ccccc21 (configuration not stated)	1	-1	-8	3	-3	1	.
COc1cccc(NC(=O)CN(C)C(=O)C23CC4CC(CC(Cl)(C4)C2)C3)c1	.	2	16	.	3	+	-4
CC1Cc2ccccc2N1C(=O)CSc1nn2c(=O)c(C(C)(C)C)nnc2s1 (configuration not stated)	5	1	5	5	3	15*	8
O=C(Nc1ccc(F)cc1)C1CCCO1 (configuration not stated)	-4	1	-2	5	1	-3	.
Cc1ccc2sc(C)[n+](CCCS(=O)(=O)[O-])c2c1	0	1	9	2	0	17*	-2
Nc1nonc1-n1nnc(C(=O)N/N=C/c2cccnc2)c1CSC1=NCCS1	-6	.	0	-17	1	35*	10
NC(=O)c1ccc(NC(=O)CSC(=O)c2ccccc2)cc1	.	16	-6	.	.	17*	8
COc1ccc(-c2cc(=O)n(CCC#N)[nH]2)cc1	-1	6	94*	36*	2	70*	2	Apaf-1 inh conf=7;Rh110 interf inh=-6
O=C1NC2=C(CCc3ccccc32)C(c2ccccc2)N1 (configuration not stated)	3	-29	91*	32	2	27*	2	Apaf-1 inh conf=13;Rh110 interf inh=0
SMILES	CTSL1 counter	UCH37 inh	Apaf-1 inh	GSTO1 inh	PP5 primary	PAD4 inh	PAD4 confirm	others
O=C(NN=Cc1ccncc1)c1cccs1	.	4	.	.	.	.	.
c1ccc2c(c1)ncc1cccn12	-1	i	-2	1	-1	-2	.
C=C(C)C1CC=C(C)C(=NNC(=O)c2ccccc2[N+](=O)[O-])C1 (configuration not stated)	.	1	.	.	.	.	.
C(=NN1CCN(Cc2ccccc2)CC1)c1cccnc1	.	2	.	.	.	.	.
C/C(C=NNc1nncc(=O)[nH]1)=C\c1ccccc1	.	7	.	.	.	.	.
CCN1CCN(Cc2ccc(NC(=O)c3cc(NC(=O)C4=NN(c5ccccc5)C(=O)C4)cc(OC)c3)cc2C(F)(F)F)CC1	6	0	51*	-5	5	-3	.	Apaf-1 inh conf=21;Rh110 interf inh=12
COC(=O)NN=Cc1ccc(OC/C=C/c2ccccc2)cc1	.	1	.	.	.	.	.
CCn1c(-c2cc(Br)cc(OC)c2O)nc2cc(S(=O)(=O)N(C)C)ccc21	-1	1	13	-10	4	18*	22*
N#CCCN(Cc1ccccc1)C(=O)c1cccs1	-2	-2	-12	-1	2	31*	8
Oc1cc(NCCN2CCOCC2)cc2cccnc12	.	7	92*	.	.	31*	12	Apaf-1 inh conf=80*;Rh110 interf inh=-4;Fluor interf inh=>100
Cc1c(C(=O)N2CCCCC2)c(S(=O)(=O)N2CCN(c3ccc(Cl)cc3)CC2)c(C)n1C	3	5	13	0	4	68*	3
COc1ccc(C2=CC(c3ccc(OC)c(OC)c3)NC(=S)N2)cc1 (configuration not stated)	-2	-13	-13	-4	0	49*	56*
COc1cc(-c2ccccc2)nc(N)n1	-4	4	-7	-10	2	0	.
CC(C)n1cnc2c(NCc3ccccc3)cc(N[C@H](C)CO)cc21	.	2	97*	.	.	46*	32*	Apaf-1 inh conf=96*;Rh110 interf inh=5;Fluor interf inh=>100
COC(=O)c1ccc(C=NNC(=O)CC(=O)NCCc2ccccc2)cc1	.	5	.	.	.	.	.
CC(=O)C[C@H](O)CC(=O)[C@H]1OC(=O)CC/C=C\Cc2ccccc21	.	0	2	.	2	22*	0
CN1CCN(c2nc3nonc3nc2N2CCN(C)CC2)CC1	3	4	6	12	2	21*	6
CCCCC(CC)CN1C(=O)/C(=C/c2ccncc2)SC1=S (configuration not stated)	0	1	42*	-1	1	0	.	Apaf-1 inh conf=17;Rh110 interf inh=10
